Assay results from ChEMBL document CHEMBL4673258, “Discovery of IPN60090, a Clinical Stage Selective Glutaminase-1 (GLS-1) Inhibitor with Excellent Pharmacokinetic and Physicochemical Properties” (J Med Chem, 2020).

Columns and labels:
[1] = rat, microsomes, 0.75 h, 1 µM
[2] = Permeability across basolateral to apical side in human Caco-2 cells at 10 uM measured after 90 mins by LC-MS/MS analysis; format: ADME, cell-based
Procedure, shortened: (§1)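 Caco-2 monolayers grown 21–28 days on polycarbonate filter inserts, with TEER and Lucifer Yellow checked before and after. Compound at 10 μM in HBSS with 25 mM HEPES, pH 7.4. Run A→B and B→A at 37 °C for 90 min. Receiver and donor samples quantified by LC-MS/MS.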

[3] = Intrinsic clearance in dog hepatocytes […] at 2 uM measured after 15 to 120 mins by LC-MS analysis; format: ADME, cell-based, Canis lupus familiaris, Hepatocyte; conditions: time 15-120 min
Procedure, shortened: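 Hepatocytes at 2×10^6 viable cells/mL, mixed with an equal volume of 2 μM compound in KHB buffer. Incubated at 37 °C and quenched with ACN at 0, 15, 30, 60 and 120 min. Analysed by LC/MS, with percent remaining from peak area ratio to internal standard against 0 min. Half-life from a single-phase exponential fit.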

[4] = Permeability across apical to basolateral side in human Caco-2 cells at 10 uM measured after 90 mins by LC-MS/MS analysis; format: ADME, cell-based
Procedure, shortened: as §1

[5] = human, microsomes, 0.75 h, 1 µM

## O=C(Cc1cccc(OC(F)(F)F)c1)Nc1ccc(CCCCc2nnc(NC(=O)Cc3ccccn3)s2)nn1
[1]
  CLH: 203 mL/min

## O=C(Cc1cccc(OC(F)(F)F)c1)Nc1ccc(CCCCn2cc(C(=O)NCc3ccccn3)nn2)nn1
[1]
  CLH: 162 mL/min

## CNC(=O)c1cn(C[C@H](F)CCc2ccc(NC(=O)Cc3cc(-c4cccc(OC(F)(F)F)c4)ccn3)nn2)nn1
[2]
  permeability: 21 10^-6 cm/s
[3]
  CLint: 12 mL/min/kg
[4]
  permeability: 5.8 10^-6 cm/s

## O=C(Cc1ccccc1)Nc1ccc(CCCCn2cc(C(=O)NCc3ccccc3)nn2)nn1
[1]
  CLH: 128 mL/min

## CNC(=O)c1cn(C[C@H](F)CCc2ccc(NC(=O)Cc3cc(C(F)(F)F)ccn3)nn2)nn1
[5]
  CLH: 0.2 mL/min

## O=C(Cc1ccccn1)Nc1ccc(CCCCn2cc(C(=O)NCc3cccc(OC(F)(F)F)c3)nn2)nn1
[1]
  CLH: 283 mL/min
